{"source": "paper PMC5743405", "about": "(International Journal of Oncology, 2017)", "key": {"[1]": {"test_system": "ADCYAP1R1", "assay": "PathHunter β-arrestin", "type": "cell-based", "conditions": "6 μM", "method_in_brief": "(§1)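 β-Arrestin recruitment assay: the enzyme acceptor is fused to β-arrestin and the ED fragment to the GPCR. Recruitment restores β-galactosidase, read by chemiluminescence. % activity = 100% × (test − vehicle)/(max control ligand − vehicle). % inhibition = 100% × (1 − (test − vehicle)/(EC80 control − vehicle)). An agonist hit needs >30% activity and RLU > baseline + 3×SD. An antagonist hit needs >35% inhibition and RLU < EC80 RLU − 3×SD.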"}, "[2]": {"test_system": "ADRA2B", "assay": "PathHunter β-arrestin", "type": "cell-based", "conditions": "antagonist mode, 6 μM", "method_in_brief": "as §1"}, "[3]": {"test_system": "AVPR1B", "assay": "PathHunter β-arrestin", "type": "cell-based", "conditions": "antagonist mode, 6 μM", "method_in_brief": "as §1"}, "[4]": {"test_system": "BDKRB2", "assay": "PathHunter β-arrestin", "type": "cell-based", "conditions": "antagonist mode, 6 μM", "method_in_brief": "as §1"}, "[5]": {"test_system": "C3AR1", "assay": "PathHunter β-arrestin", "type": "cell-based", "conditions": "antagonist mode, 6 μM", "method_in_brief": "as §1"}, "[6]": {"test_system": "CALCRL-RAMP1", "assay": "PathHunter β-arrestin", "type": "cell-based", "conditions": "antagonist mode, 6 μM", "method_in_brief": "as §1"}, "[7]": {"test_system": "CALCR-RAMP3", "assay": "PathHunter β-arrestin", "type": "cell-based", "conditions": "antagonist mode, 6 μM", "method_in_brief": "as §1"}, "[8]": {"test_system": "CCR2", "assay": "PathHunter β-arrestin", "type": "cell-based", "conditions": "antagonist mode, 6 μM", "method_in_brief": "as §1"}, "[9]": {"test_system": "CCR9", "assay": "PathHunter β-arrestin", "type": "cell-based", "conditions": "6 μM", "method_in_brief": "(§2)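 Engineered cells express the receptor fused to one β-galactosidase fragment (ED) and β-arrestin fused to the complementing fragment (EA). Receptor activation recruits β-arrestin, which restores enzyme activity, and this is read by chemiluminescence (RLU). Agonist % activity is 100% × (test − vehicle)/(maximal control ligand − vehicle). Antagonist mode is challenged with an EC80 control agonist, and % inhibition is 100% × (1 − (test − vehicle)/(EC80 − vehicle)). Hits require >30% activity or >35% inhibition, plus a 3×SD RLU margin.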"}, "[10]": {"test_system": "CRHR1", "assay": "PathHunter β-arrestin", "type": "cell-based", "conditions": "6 μM", "method_in_brief": "as §2"}, "[11]": {"test_system": "DRD2S", "assay": "PathHunter β-arrestin", "type": "cell-based", "conditions": "antagonist mode, 6 μM", "method_in_brief": "as §2"}, "[12]": {"test_system": "DRD3", "assay": "PathHunter β-arrestin", "type": "cell-based", "conditions": "6 μM", "method_in_brief": "as §2"}, "[13]": {"test_system": "EDG5", "assay": "PathHunter β-arrestin", "type": "cell-based", "conditions": "6 μM", "method_in_brief": "as §2"}, "[14]": {"test_system": "EDG6", "assay": "PathHunter β-arrestin", "type": "cell-based", "conditions": "6 μM", "method_in_brief": "as §2"}, "[15]": {"test_system": "F2R", "assay": "PathHunter β-arrestin", "type": "cell-based", "conditions": "agonist mode, 6 μM", "method_in_brief": "as §2"}, "[16]": {"test_system": "F2RL3", "assay": "PathHunter β-arrestin", "type": "cell-based", "conditions": "6 μM", "method_in_brief": "as §2"}, "[17]": {"test_system": "FFAR1", "assay": "PathHunter β-arrestin", "type": "cell-based", "conditions": "agonist mode, 6 μM", "method_in_brief": "as §2"}, "[18]": {"test_system": "GLP2R", "assay": "PathHunter β-arrestin", "type": "cell-based", "conditions": "agonist mode, 6 μM", "method_in_brief": "(§3)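 Vendor-run (DiscoveRx) PathHunter enzyme fragment complementation. β-Arrestin carries the EA fragment and the receptor carries ED; recruitment restores β-gal activity, read by chemiluminescence (RLU). Agonist % activity = vehicle-subtracted RLU relative to max control ligand (gpcrMAX) or to vehicle (orphanMAX). Antagonist % inhibition = 100% × (1 − vehicle-subtracted sample RLU / vehicle-subtracted EC80 agonist control RLU).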"}, "[19]": {"test_system": "GPR92", "assay": "PathHunter β-arrestin", "type": "cell-based", "conditions": "6 μM", "method_in_brief": "as §3"}, "[20]": {"test_system": "HRH1", "assay": "PathHunter β-arrestin", "type": "cell-based", "conditions": "agonist mode, 6 μM", "method_in_brief": "as §3"}, "[21]": {"test_system": "HTR2A", "assay": "PathHunter β-arrestin", "type": "cell-based", "conditions": "6 μM", "method_in_brief": "as §3"}, "[22]": {"test_system": "MRGPRX1", "assay": "PathHunter β-arrestin", "type": "cell-based", "conditions": "6 μM", "method_in_brief": "as §3"}, "[23]": {"test_system": "NMU1R", "assay": "PathHunter β-arrestin", "type": "cell-based", "conditions": "6 μM", "method_in_brief": "as §3"}, "[24]": {"test_system": "NPY2R", "assay": "PathHunter β-arrestin", "type": "cell-based", "conditions": "antagonist mode, 6 μM", "method_in_brief": "as §3"}, "[25]": {"test_system": "P2RY12", "assay": "PathHunter β-arrestin", "type": "cell-based", "conditions": "6 μM", "method_in_brief": "(§4)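 β-Arrestin recruitment to GPCR read by β-galactosidase fragment complementation and chemiluminescence. Agonist: % = 100 × (test − vehicle)/(max control ligand − vehicle), hit at >30% and RLU > baseline + 3 SD. Antagonist, against EC80 agonist: % inhibition = 100 × (1 − (test − vehicle)/(EC80 − vehicle)), hit at >35% and RLU < EC80 − 3 SD.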"}, "[26]": {"test_system": "PROKR2", "assay": "PathHunter β-arrestin", "type": "cell-based", "conditions": "antagonist mode, 6 μM"}, "[27]": {"test_system": "PTGFR", "assay": "PathHunter β-arrestin", "type": "cell-based", "conditions": "antagonist mode, 6 μM"}, "[28]": {"test_system": "TSHR(L)", "assay": "PathHunter β-arrestin", "type": "cell-based", "conditions": "antagonist mode, 6 μM"}, "[29]": {"test_system": "UTR2", "assay": "PathHunter β-arrestin", "type": "cell-based", "conditions": "6 μM", "method_in_brief": "as §4"}, "[30]": {"test_system": "TLR5", "assay": "western blot, JJ012 cells", "type": "cell-based, human", "conditions": "vs untreated control, overnight incubation"}, "[31]": {"test_system": "nucleolin", "assay": "western blot, JJ012 cells", "type": "cell-based, human", "conditions": "vs untreated control, overnight incubation"}, "[32]": {"test_system": "c-Myc", "assay": "RT2 qPCR primer assay, JJ012 cells", "type": "cell-based, human", "method_in_brief": "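RNA extracted from treated and control JJ012 cells, checked by spectrophotometry and reverse transcribed. SYBR Green qPCR with custom primer assays on three samples in technical triplicates. Ct normalized to the average of GAPDH and ACTB. Fold change vs control by 2^−ΔΔCt, shown as a heat map of average Ct.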"}, "[33]": {"test_system": "TET1/2 and SOCS3", "conditions": "human chondrosarcoma; ref previously reported ([8],[9]); cited from earlier work"}, "[34]": {"test_system": "tumor suppressor miRNAs and onco-miRNAs", "conditions": "JJ012 cell line; ref [7]; cited from earlier work"}}}
{"substance": "Proline rich polypeptide 1 [PRP-1]", "values": [{"measurement": "% Activity", "setting": "[1]; agonist mode", "value": 1, "unit": "%"}, {"measurement": "% Inhibition", "setting": "[1]; antagonist mode", "value": "−6", "unit": "%"}, {"measurement": "% Inhibition", "setting": "[2]", "value": 2, "unit": "%"}, {"measurement": "% Inhibition", "setting": "[3]", "value": "−2", "unit": "%"}, {"measurement": "% Inhibition", "setting": "[4]", "value": 5, "unit": "%"}, {"measurement": "% Inhibition", "setting": "[5]", "value": "−2", "unit": "%"}, {"measurement": "% Inhibition", "setting": "[6]", "value": 4, "unit": "%"}, {"measurement": "% Inhibition", "setting": "[7]", "value": "−8", "unit": "%"}, {"measurement": "% Inhibition", "setting": "[8]", "value": "−3", "unit": "%"}, {"measurement": "% Activity", "setting": "[9]; agonist mode", "value": 1, "unit": "%"}, {"measurement": "% Inhibition", "setting": "[9]; antagonist mode", "value": "−6", "unit": "%"}, {"measurement": "% Activity", "setting": "[10]; agonist mode", "value": 1, "unit": "%"}, {"measurement": "% Inhibition", "setting": "[10]; antagonist mode", "value": 1, "unit": "%"}, {"measurement": "% Inhibition", "setting": "[11]", "value": 6, "unit": "%"}, {"measurement": "% Activity", "setting": "[12]; agonist mode", "value": 2, "unit": "%"}, {"measurement": "% Inhibition", "setting": "[12]; antagonist mode", "value": "−15", "unit": "%"}, {"measurement": "% Activity", "setting": "[13]; agonist mode", "value": 1, "unit": "%"}, {"measurement": "% Inhibition", "setting": "[13]; antagonist mode", "value": "−8", "unit": "%"}, {"measurement": "% Activity", "setting": "[14]; agonist mode", "value": "−2", "unit": "%"}, {"measurement": "% Inhibition", "setting": "[14]; antagonist mode", "value": 4, "unit": "%"}, {"measurement": "% Activity", "setting": "[15]", "value": "−2", "unit": "%"}, {"measurement": "% Activity", "setting": "[16]; agonist mode", "value": "−1", "unit": "%"}, {"measurement": "% Inhibition", "setting": "[16]; antagonist mode", "value": "−1", "unit": "%"}, {"measurement": "% Activity", "setting": "[17]", "value": 3, "unit": "%"}, {"measurement": "% Activity", "setting": "[18]", "value": 1, "unit": "%"}, {"measurement": "% Activity", "setting": "[19]; agonist mode", "value": 1, "unit": "%"}, {"measurement": "% Inhibition", "setting": "[19]; antagonist mode", "value": 12, "unit": "%"}, {"measurement": "% Activity", "setting": "[20]", "value": 1, "unit": "%"}, {"measurement": "% Activity", "setting": "[21]; agonist mode", "value": 1, "unit": "%"}, {"measurement": "% Inhibition", "setting": "[21]; antagonist mode", "value": "−5", "unit": "%"}, {"measurement": "% Activity", "setting": "[22]; agonist mode", "value": 1, "unit": "%"}, {"measurement": "% Inhibition", "setting": "[22]; antagonist mode", "value": "−2", "unit": "%"}, {"measurement": "% Activity", "setting": "[23]; agonist mode", "value": 1, "unit": "%"}, {"measurement": "% Inhibition", "setting": "[23]; antagonist mode", "value": "−3", "unit": "%"}, {"measurement": "% Inhibition", "setting": "[24]", "value": "−2", "unit": "%"}, {"measurement": "% Activity", "setting": "[25]; agonist mode", "value": 1, "unit": "%"}, {"measurement": "% Inhibition", "setting": "[25]; antagonist mode", "value": 8, "unit": "%"}, {"measurement": "% Inhibition", "setting": "[26]", "value": 8, "unit": "%"}, {"measurement": "% Inhibition", "setting": "[27]", "value": 1, "unit": "%"}, {"measurement": "% Inhibition", "setting": "[28]", "value": "−4", "unit": "%"}, {"measurement": "% Activity", "setting": "[29]; agonist mode", "value": 3, "unit": "%"}, {"measurement": "% Inhibition", "setting": "[29]; antagonist mode", "value": "−7", "unit": "%"}, {"measurement": "protein expression", "setting": "[30]", "value": "PRP-1 did not have any effect"}, {"measurement": "protein expression", "setting": "[31]", "value": "no changes in nucleolin protein expression"}, {"measurement": "gene expression", "setting": "[32]; 10 μg/ml PRP-1, heat map, technical triplicates", "value": "went down drastically"}, {"measurement": "c-Myc gene expression, dose response", "setting": "[32]; qRT-PCR, 1 and 10 μg/ml", "value": "downregulation of its gene expression in dose-response manner"}, {"measurement": "expression of TET1/2 and SOCS3", "setting": "[33]", "value": "significant upregulation"}, {"measurement": "miRNA regulation", "setting": "[34]", "value": "upregulate tumor suppressor miRNAs and downregulate onco-miRNAs"}]}
